# Experiments:
# [1] = target: Serine/threonine-protein kinase ULK3 (Homo sapiens) (UniProt Q6PHR2); test: Inhibition of ULK3 at 3 uM
# [2] = target: Beta-2 adrenergic receptor (Homo sapiens) (UniProt P07550); test: Inhibition of human adrenergic beta2 receptor at 3 uM
# In short: (§1)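 Counter-screen binding/enzyme panel at single 3 μM, n=2; results as percent inhibition. Species per target as listed (rat NMDA, GABAA sites; human receptors, transporters; rabbit ACE).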
# [3] = target: Serine/threonine-protein kinase Nek2 (Homo sapiens) (UniProt P51955); test: Inhibition of NEK2 at 3 uM
# Chain of Serine/threonine-protein kinase Nek2 (Homo sapiens) (P51955 whole entry): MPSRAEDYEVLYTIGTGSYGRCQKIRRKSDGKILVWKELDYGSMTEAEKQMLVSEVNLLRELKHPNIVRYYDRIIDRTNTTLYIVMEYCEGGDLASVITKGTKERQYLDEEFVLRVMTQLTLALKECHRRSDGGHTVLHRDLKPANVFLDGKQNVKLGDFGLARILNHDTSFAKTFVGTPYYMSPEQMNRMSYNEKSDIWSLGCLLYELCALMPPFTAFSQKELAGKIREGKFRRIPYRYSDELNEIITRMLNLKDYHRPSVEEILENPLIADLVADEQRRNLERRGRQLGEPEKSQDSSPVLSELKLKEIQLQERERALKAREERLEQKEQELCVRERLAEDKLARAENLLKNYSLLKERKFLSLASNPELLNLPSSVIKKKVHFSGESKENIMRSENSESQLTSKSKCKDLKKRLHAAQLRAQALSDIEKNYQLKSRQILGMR
# [4] = target: Serine/threonine-protein kinase DCLK2 (Homo sapiens) (UniProt Q8N568); test: Inhibition of DCAMKL2 at 3 uM
# [5] = target: Focal adhesion kinase 1 (Homo sapiens) (UniProt Q05397); test: Inhibition of PTK2 at 3 uM
# [6] = target: LIM domain kinase 1 (Homo sapiens) (UniProt P53667); test: Inhibition of LIMK1 at 3 uM
# Chain of LIM domain kinase 1 (Homo sapiens) (P53667 whole entry, looked up, the tested form may be a part): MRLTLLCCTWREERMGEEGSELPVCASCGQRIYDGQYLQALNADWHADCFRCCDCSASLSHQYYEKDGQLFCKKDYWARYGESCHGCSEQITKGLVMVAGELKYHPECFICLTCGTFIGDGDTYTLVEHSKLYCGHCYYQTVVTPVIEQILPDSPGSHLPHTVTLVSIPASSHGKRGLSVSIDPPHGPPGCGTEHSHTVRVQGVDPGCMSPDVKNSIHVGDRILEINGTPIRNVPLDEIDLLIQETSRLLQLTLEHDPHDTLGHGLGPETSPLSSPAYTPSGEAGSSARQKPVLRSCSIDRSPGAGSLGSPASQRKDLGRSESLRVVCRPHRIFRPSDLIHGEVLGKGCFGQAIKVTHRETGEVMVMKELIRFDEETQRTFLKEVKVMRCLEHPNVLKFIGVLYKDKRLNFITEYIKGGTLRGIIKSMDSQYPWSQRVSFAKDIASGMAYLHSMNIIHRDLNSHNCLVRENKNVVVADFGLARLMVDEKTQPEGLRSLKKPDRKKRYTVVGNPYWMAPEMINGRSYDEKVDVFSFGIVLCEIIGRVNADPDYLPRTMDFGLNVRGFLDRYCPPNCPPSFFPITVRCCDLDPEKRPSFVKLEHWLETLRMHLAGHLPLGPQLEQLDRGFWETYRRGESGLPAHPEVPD
# [7] = target: Proto-oncogene tyrosine-protein kinase receptor Ret (Homo sapiens) (UniProt P07949); test: Inhibition of RET at 3 uM
# [8] = target: TGF-beta receptor type-2 (Homo sapiens) (UniProt P37173); test: Inhibition of TGFBR2 at 3 uM
# CYP2C9 = CYP2C9 (Homo sapiens, UniProt P11712); test: Inhibition of human CYP2C9 at 10 uM; format: ADME
# [9] = target: Neuropeptide Y receptor type 1 (Homo sapiens) (UniProt P25929); test: Inhibition of human neuropeptide Y Y1 receptor at 3 uM; in short: as §1
# [10] = tested on: Mast/stem cell growth factor receptor Kit (Homo sapiens), P10721 [V559D,T670I]; test: Inhibition of KIT V559D,T670I mutant at 3 uM
# [11] = target: Mitogen-activated protein kinase kinase kinase kinase 3 (Homo sapiens) (UniProt Q8IVH8); test: Inhibition of MAP4K3 at 3 uM
# [12] = target: Serine/threonine-protein kinase 3 (Homo sapiens) (UniProt Q13188); test: Inhibition of MST2 at 3 uM
# Chain of Serine/threonine-protein kinase 3 (Homo sapiens) (Q13188 whole entry): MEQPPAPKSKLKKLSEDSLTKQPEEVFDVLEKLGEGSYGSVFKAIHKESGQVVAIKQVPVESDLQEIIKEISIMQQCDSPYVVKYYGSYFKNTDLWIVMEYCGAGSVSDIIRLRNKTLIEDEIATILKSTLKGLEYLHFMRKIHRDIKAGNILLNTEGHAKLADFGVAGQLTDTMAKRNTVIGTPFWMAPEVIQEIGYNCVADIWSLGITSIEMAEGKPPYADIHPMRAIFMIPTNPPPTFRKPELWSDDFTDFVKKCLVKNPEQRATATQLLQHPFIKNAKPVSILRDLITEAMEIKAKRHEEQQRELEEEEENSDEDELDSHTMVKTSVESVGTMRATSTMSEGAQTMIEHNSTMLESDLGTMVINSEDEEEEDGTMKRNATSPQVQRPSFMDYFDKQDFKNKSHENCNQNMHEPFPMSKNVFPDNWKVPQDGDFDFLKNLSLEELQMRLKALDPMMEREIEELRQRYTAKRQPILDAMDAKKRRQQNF
# [13] = target: Serine/threonine-protein kinase PAK 2 (Homo sapiens) (UniProt Q13177); test: Inhibition of PAK2 at 3 uM
# Chain of Serine/threonine-protein kinase PAK 2 (Homo sapiens) (Q13177 whole entry): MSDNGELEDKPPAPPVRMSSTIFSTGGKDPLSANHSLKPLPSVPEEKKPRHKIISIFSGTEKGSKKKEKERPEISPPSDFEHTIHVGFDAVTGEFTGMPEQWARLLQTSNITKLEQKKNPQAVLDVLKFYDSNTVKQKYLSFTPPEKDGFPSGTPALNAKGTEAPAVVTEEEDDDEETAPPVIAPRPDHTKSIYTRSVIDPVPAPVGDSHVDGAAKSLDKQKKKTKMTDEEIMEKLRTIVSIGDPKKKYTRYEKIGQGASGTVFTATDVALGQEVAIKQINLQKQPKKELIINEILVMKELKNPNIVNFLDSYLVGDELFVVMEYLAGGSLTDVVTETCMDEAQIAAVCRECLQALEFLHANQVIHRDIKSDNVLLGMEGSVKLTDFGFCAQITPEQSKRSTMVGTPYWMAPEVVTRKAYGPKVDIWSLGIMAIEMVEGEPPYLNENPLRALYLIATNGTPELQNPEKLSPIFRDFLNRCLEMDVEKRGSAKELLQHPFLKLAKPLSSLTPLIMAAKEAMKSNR
# [14] = target: Macrophage-stimulating protein receptor (Homo sapiens) (UniProt Q04912); test: Inhibition of MST1R at 3 uM
# [15] = Half life in Sprague-Dawley rat at 1 mg/kg, iv; details: in vivo
# [16] = target: Endothelin-1 receptor (Homo sapiens) (UniProt P25101); test: Inhibition of human endothelin ETA receptor at 3 uM; in short: as §1
# Chain of Endothelin-1 receptor (Homo sapiens) (P25101 whole entry, canonical isoform): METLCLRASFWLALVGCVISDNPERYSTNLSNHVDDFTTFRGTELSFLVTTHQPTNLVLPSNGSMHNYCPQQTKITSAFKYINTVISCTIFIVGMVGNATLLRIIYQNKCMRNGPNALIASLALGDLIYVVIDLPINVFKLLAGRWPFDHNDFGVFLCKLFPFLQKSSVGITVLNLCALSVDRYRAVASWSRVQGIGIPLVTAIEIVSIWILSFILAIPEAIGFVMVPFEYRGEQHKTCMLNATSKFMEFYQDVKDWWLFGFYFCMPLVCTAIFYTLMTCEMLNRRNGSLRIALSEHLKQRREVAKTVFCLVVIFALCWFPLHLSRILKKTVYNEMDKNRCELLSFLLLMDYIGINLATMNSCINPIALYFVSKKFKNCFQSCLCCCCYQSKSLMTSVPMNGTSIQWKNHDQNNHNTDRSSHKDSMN
# [17] = target: Phosphorylase b kinase gamma catalytic chain, liver/testis isoform (Homo sapiens) (UniProt P15735); test: Inhibition of PHKG2 at 3 uM
# Chain of Phosphorylase b kinase gamma catalytic chain, liver/testis isoform (Homo sapiens) (P15735 whole entry, canonical isoform): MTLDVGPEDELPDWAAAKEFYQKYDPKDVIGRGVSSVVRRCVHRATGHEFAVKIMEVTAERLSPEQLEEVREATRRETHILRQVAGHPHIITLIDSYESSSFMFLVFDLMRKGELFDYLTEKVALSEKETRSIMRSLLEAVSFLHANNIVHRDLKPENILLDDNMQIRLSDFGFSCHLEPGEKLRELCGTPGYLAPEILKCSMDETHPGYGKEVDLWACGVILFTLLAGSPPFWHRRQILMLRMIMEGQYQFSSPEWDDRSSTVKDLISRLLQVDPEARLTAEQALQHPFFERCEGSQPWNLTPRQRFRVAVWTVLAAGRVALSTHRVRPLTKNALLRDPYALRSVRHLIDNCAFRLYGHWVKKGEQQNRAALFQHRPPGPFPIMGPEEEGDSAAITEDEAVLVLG
# [18] = target: Mitogen-activated protein kinase kinase kinase kinase 2 (Homo sapiens) (UniProt Q12851); test: Inhibition of MAP4K2 at 3 uM
# Chain of Mitogen-activated protein kinase kinase kinase kinase 2 (Homo sapiens) (Q12851 whole entry): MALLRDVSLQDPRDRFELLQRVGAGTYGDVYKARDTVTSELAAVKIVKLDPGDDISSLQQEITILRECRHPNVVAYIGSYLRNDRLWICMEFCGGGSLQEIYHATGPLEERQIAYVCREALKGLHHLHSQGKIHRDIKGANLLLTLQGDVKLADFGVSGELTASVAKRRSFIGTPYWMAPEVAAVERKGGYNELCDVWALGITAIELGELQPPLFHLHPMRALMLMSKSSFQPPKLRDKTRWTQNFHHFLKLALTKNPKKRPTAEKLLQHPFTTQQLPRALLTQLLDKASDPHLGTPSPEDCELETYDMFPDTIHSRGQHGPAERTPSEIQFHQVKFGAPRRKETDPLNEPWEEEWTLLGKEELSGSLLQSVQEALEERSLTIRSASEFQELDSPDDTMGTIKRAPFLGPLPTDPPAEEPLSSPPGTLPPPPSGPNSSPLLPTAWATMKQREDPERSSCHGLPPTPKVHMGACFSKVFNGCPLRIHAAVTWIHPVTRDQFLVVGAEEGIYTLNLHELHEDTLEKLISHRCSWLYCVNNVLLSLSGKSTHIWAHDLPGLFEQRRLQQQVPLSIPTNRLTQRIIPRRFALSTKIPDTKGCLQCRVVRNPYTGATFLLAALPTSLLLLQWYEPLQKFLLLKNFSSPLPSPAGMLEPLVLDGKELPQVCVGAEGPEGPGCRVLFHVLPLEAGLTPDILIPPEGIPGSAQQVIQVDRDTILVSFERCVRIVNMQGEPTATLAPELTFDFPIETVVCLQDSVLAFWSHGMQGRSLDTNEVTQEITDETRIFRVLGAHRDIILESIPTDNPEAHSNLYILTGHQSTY
# [19] = target: Receptor tyrosine-protein kinase erbB-4 (Homo sapiens) (UniProt Q15303); test: Inhibition of ERBB4 at 3 uM
# In short: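 Single-concentration kinase panel scoring: each value is the percentage of enzyme activity remaining relative to a DMSO-only control. An activity statistically indistinct from DMSO control was scored "no hit".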
# [20] = target: Androgen receptor (Rattus norvegicus) (UniProt P15207); test: Inhibition of rat androgen receptor at 3 uM
# [21] = target: Protein-tyrosine kinase 6 (Homo sapiens) (UniProt Q13882); test: Inhibition of PTK6 at 3 uM
# Rattus norvegicus = organism: Rattus norvegicus; details: 3 uM
# [22] = target: Type-1 angiotensin II receptor (Homo sapiens) (UniProt P30556); test: Inhibition of human AT1 receptor at 3 uM; in short: as §1
# [23] = target: Serine/threonine-protein kinase Nek5 (Homo sapiens) (UniProt Q6P3R8); test: Inhibition of NEK5 at 3 uM
# [24] = target: Kappa-type opioid receptor (Homo sapiens) (UniProt P41145); test: Inhibition of human kappa opioid receptor at 3 uM
# [25] = Inhibition of myosin light chain bisphosphorylation in rat A7r5 cells after 1 hr
# [26] = target: Neuropeptide Y receptor type 2 (Homo sapiens) (UniProt P49146); test: Inhibition of human neuropeptide Y Y2 receptor at 3 uM
# Chain of Neuropeptide Y receptor type 2 (Homo sapiens) (P49146 whole entry): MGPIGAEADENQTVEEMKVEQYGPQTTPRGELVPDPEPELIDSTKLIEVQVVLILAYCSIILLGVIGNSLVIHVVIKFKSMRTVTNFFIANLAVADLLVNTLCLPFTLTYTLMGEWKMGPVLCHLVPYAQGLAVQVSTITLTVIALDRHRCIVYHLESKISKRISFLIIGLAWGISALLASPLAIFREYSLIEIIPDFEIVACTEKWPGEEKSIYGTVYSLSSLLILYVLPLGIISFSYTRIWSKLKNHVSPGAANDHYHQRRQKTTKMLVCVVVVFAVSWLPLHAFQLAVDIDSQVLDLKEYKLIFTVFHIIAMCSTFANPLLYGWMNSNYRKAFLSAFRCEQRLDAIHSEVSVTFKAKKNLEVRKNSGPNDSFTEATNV
# [27] = target: Calcium/calmodulin-dependent protein kinase type II subunit beta (Homo sapiens) (UniProt Q13554); test: Inhibition of CAMK2B at 3 uM
# [28] = target: 3-phosphoinositide-dependent protein kinase 1 (Homo sapiens) (UniProt O15530); test: Inhibition of PDPK1 at 3 uM
# [29] = target: Mitogen-activated protein kinase 11 (Homo sapiens) (UniProt Q15759); test: Inhibition of p38-beta at 3 uM
# [30] = target: Death-associated protein kinase 1 (Homo sapiens) (UniProt P53355); test: Inhibition of DAPK1 at 3 uM
# [31] = target: RAF proto-oncogene serine/threonine-protein kinase (Homo sapiens) (UniProt P04049); test: Inhibition of RAF1 at 3 uM
# [32] = target: Alpha-1B adrenergic receptor (Rattus norvegicus) (UniProt P15823); test: Inhibition of rat adrenergic Alpha-1B receptor at 3 uM
# [33] = target: Death-associated protein kinase 2 (Homo sapiens) (UniProt Q9UIK4); test: Inhibition of DAPK2 at 3 uM
# Chain of Death-associated protein kinase 2 (Homo sapiens) (Q9UIK4 whole entry, looked up): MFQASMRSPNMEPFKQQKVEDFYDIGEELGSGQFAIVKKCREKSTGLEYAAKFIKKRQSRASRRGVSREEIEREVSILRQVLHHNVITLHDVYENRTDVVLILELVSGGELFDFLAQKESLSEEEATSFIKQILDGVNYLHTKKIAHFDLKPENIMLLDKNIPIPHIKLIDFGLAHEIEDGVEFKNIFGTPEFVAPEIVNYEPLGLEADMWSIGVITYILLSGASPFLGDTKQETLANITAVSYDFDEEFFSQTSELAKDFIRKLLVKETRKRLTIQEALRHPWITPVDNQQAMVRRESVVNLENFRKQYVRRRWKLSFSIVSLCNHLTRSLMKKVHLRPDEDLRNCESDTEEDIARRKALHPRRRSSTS
# [34] = target: Serine/threonine-protein kinase MARK2 (Homo sapiens) (UniProt Q7KZI7); test: Inhibition of MARK2 at 3 uM
# [35] = target: Bone morphogenetic protein receptor type-1B (Homo sapiens) (UniProt O00238); test: Inhibition of BMPR1B at 3 uM
# [36] = target: Uncharacterized serine/threonine-protein kinase SBK3 (Homo sapiens) (UniProt P0C264); test: Inhibition of SgK110 at 3 uM
# [37] = target: Casein kinase I isoform alpha-like (Homo sapiens) (UniProt Q8N752); test: Inhibition of CSNK1A1L at 3 uM
# [38] = target: Serine/threonine-protein kinase 32B (Homo sapiens) (UniProt Q9NY57); test: Inhibition of YANK2 at 3 uM
# [39] = target: Serine/threonine-protein kinase MRCK alpha (Homo sapiens) (UniProt Q5VT25); details: 3 uM
# [40] = target: Mitogen-activated protein kinase kinase kinase 5 (Homo sapiens) (UniProt Q99683); test: Inhibition of MAP3K5 at 3 uM
# [41] = target: Glutamate NMDA receptor (Rattus norvegicus) (UniProt P35439+Q00959+Q00960+Q00961+Q62645+Q8VHN2+Q9R1M7); test: Displacement of phencyclidine from rat NMDA receptor at 3 uM; format: protein-complex assay; in short: as §1
# [42] = target: Tyrosine-protein kinase Tec (Homo sapiens) (UniProt P42680); test: Inhibition of TEC at 3 uM
# [43] = target: Mitogen-activated protein kinase 13 (Homo sapiens) (UniProt O15264); test: Inhibition of p38-delta at 3 uM
# Chain of Beta-2 adrenergic receptor (Homo sapiens) (P07550 whole entry, looked up): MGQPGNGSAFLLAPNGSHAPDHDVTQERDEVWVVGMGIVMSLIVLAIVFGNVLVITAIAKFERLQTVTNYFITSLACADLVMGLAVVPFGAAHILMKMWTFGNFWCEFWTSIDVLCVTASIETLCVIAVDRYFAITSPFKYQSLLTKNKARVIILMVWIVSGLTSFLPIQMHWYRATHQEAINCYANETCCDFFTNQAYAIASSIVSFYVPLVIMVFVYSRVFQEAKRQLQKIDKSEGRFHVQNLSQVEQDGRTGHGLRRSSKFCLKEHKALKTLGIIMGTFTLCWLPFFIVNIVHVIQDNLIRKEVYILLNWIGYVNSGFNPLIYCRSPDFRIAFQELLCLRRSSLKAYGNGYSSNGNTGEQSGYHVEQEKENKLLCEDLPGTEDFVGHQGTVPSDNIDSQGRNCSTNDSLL
compound,measurement,setting,value
CN(C)CCOc1cc(-c2cn[nH]c2)ccc1NC(=O)C1COc2ccccc2O1 (stereo not given) [SR-3677],inhibition,[1],< 10%
same,inhibition,[2],19%
same,inhibition,[3],< 10%
same,inhibition,[4],< 10%
same,inhibition,[5],< 10%
same,inhibition,[6],< 10%
same,inhibition,[7],< 10%
same,inhibition,[8],< 10%
same,inhibition at 10 µM,CYP2C9,80%
same,inhibition,[9],-8%
same,inhibition,[10],< 10%
same,inhibition,[11],< 10%
same,inhibition,[12],< 10%
same,inhibition,[13],< 10%
same,inhibition,[14],< 10%
same,half-life,[15],48 min
same,inhibition,[16],1%
same,inhibition,[17],< 10%
same,inhibition,[18],< 10%
same,inhibition,[19],< 10%
same,inhibition,[20],10%
same,inhibition,[21],< 10%
same,inhibition,Rattus norvegicus,-1%
same,inhibition,[22],-1%
same,inhibition,[23],< 10%
same,inhibition,[24],-7%
same,IC50,[25],3.5 nM
same,inhibition,[26],0%
same,inhibition,[27],< 10%
same,inhibition,[28],< 10%
same,inhibition,[29],< 10%
same,inhibition,[30],< 10%
same,inhibition,[31],< 10%
same,inhibition,[32],68%
same,inhibition,[33],< 10%
same,inhibition,[34],< 10%
same,inhibition,[35],< 10%
same,inhibition,[36],< 10%
same,inhibition,[37],< 10%
same,inhibition,[38],< 10%
same,inhibition,[39],< 10%
same,inhibition,[40],< 10%
same,inhibition,[41],-2%
same,inhibition,[42],< 10%
same,inhibition,[43],< 10%

# Source: ChEMBL document CHEMBL1142492 (J Med Chem, 2008)
